# Reference: ChEMBL document CHEMBL5724801, “EUbOPEN Chemogenomics Library - Multiplex” (2024)
# Several values for one entry are separate records, joined by “and”; a condition that tells them apart may be missing. Identical values can stand only once.
# System: U2OS
# Experiment: Multiplex assay against U2OS
# Type: toxicity, cell-based
# Conditions: human
# How it was run: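 Live cells were stained at seeding with Hoechst33342, BioTracker Green Microtubule Cytoskeleton Dye, MitoTracker Red and Annexin V Alexa Fluor 680, then imaged on a CQ1 microscope at 37°C and 5% CO2 after compound addition. CellPathfinder machine-learning gating split cells into Hoechst high-intensity objects or normal cells. Normal cells were split into healthy, pyknosed or fragmented nuclei, and pyknosed cells into mitotic or apoptotic. Tubulin, mitochondrial-mass and membrane-permeability phenotypes are per cents of healthy-nucleus cells.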
# [1] = 12 h, 1 µM, compound concentration 1 uM
# [2] = 12 h, 10 µM, compound concentration 10 uM
# [3] = 24 h, 1 µM, compound concentration 1 uM
# [4] = 24 h, 10 µM, compound concentration 10 uM
# [5] = 48 h, 1 µM, compound concentration 1 uM
# [6] = 48 h, 10 µM, compound concentration 10 uM
smiles,measurement,setting,value
CCn1c(-c2nonc2N)nc2c(C#CC(C)(C)O)ncc(OCC3CCCNC3)c21 (centres undefined),Population Apoptotic (%),[1],30.23% and 52.17%
same,Population Fragmented Nuclei (%),[1],3.38% and 1.86%
same,Population Healthy Nuclei (%),[1],85.45% and 83.85%
same,Population Hoechst High Intensity Objects (%),[1],0%
same,Population Membrane Permeable-Phenotype (%),[1],1.22% and 1.48%
same,Population Mitochondria Different-Phenotype (%),[1],0% and 5.93%
same,Population Mitotic Cells (%),[1],69.77% and 47.83%
same,Population Normal (%),[1],100%
same,Population Pyknosed Nuclei (%),[1],11.17% and 14.29%
same,Population Tubulin-Different-Phenotype (%),[1],0.91% and 0.74%
same,Total Cell Count,[1],385 and 161
same,Population Apoptotic (%),[2],37.04% and 27.91%
same,Population Fragmented Nuclei (%),[2],2.62% and 8.28%
same,Population Healthy Nuclei (%),[2],83.2% and 64.33%
same,Population Hoechst High Intensity Objects (%),[2],0%
same,Population Membrane Permeable-Phenotype (%),[2],0.95% and 4.95%
same,Population Mitotic Cells (%),[2],62.96% and 72.09%
same,Population Normal (%),[2],100%
same,Population Pyknosed Nuclei (%),[2],14.17% and 27.39%
same,Population Tubulin-Different-Phenotype (%),[2],2.52% and 4.95%
same,Total Cell Count,[2],381 and 157
same,Population Apoptotic (%),[3],38.6% and 42.86%
same,Population Fragmented Nuclei (%),[3],2.16% and 1.54%
same,Population Healthy Nuclei (%),[3],86.64% and 84.1%
same,Population Hoechst High Intensity Objects (%),[3],0.2% and 0.51%
same,Population Membrane Permeable-Phenotype (%),[3],0.68% and 5.49%
same,Population Mitochondria Different-Phenotype (%),[3],0.23% and 1.83%
same,Population Mitotic Cells (%),[3],61.4% and 57.14%
same,Population Normal (%),[3],99.8% and 99.49%
same,Population Pyknosed Nuclei (%),[3],11.2% and 14.36%
same,Population Tubulin-Different-Phenotype (%),[3],1.36% and 0%
same,Total Cell Count,[3],510 and 196
same,Population Apoptotic (%),[4],44.32% and 50%
same,Population Fragmented Nuclei (%),[4],2.7% and 7.78%
same,Population Healthy Nuclei (%),[4],77.53% and 56.67%
same,Population Hoechst High Intensity Objects (%),[4],0%
same,Population Membrane Permeable-Phenotype (%),[4],0.29% and 0.98%
same,Population Mitotic Cells (%),[4],55.68% and 50%
same,Population Normal (%),[4],100%
same,Population Pyknosed Nuclei (%),[4],19.78% and 35.56%
same,Population Tubulin-Different-Phenotype (%),[4],3.48% and 3.92%
same,Total Cell Count,[4],445 and 180
same,Population Apoptotic (%),[5],50% and 45.16%
same,Population Fragmented Nuclei (%),[5],2.09% and 2.15%
same,Population Healthy Nuclei (%),[5],90.19% and 88.34%
same,Population Hoechst High Intensity Objects (%),[5],0%
same,Population Membrane Permeable-Phenotype (%),[5],1.22% and 1.39%
same,Population Mitochondria Different-Phenotype (%),[5],0% and 4.51%
same,Population Mitotic Cells (%),[5],50% and 54.84%
same,Population Normal (%),[5],100%
same,Population Pyknosed Nuclei (%),[5],7.72% and 9.51%
same,Population Tubulin-Different-Phenotype (%),[5],0.49% and 1.04%
same,Total Cell Count,[5],907 and 326
same,Population Apoptotic (%),[6],65.03% and 83.08%
same,Population Fragmented Nuclei (%),[6],6.86% and 8.16%
same,Population Healthy Nuclei (%),[6],71.34% and 58.67%
same,Population Hoechst High Intensity Objects (%),[6],0%
same,Population Membrane Permeable-Phenotype (%),[6],1.71% and 7.83%
same,Population Mitochondria Different-Phenotype (%),[6],0.64% and 7.83%
same,Population Mitotic Cells (%),[6],34.97% and 16.92%
same,Population Normal (%),[6],100%
same,Population Pyknosed Nuclei (%),[6],21.8% and 33.16%
same,Population Tubulin-Different-Phenotype (%),[6],2.56% and 7.83%
O=C1NC(NC23CC4CC(CC(C4)C2)C3)=N/C1=C\c1ccc2ncsc2c1,Population Apoptotic (%),[1],51.02% and 44.83%
same,Population Fragmented Nuclei (%),[1],17.88% and 22.19%
same,Population Healthy Nuclei (%),[1],75% and 69.66%
same,Population Hoechst High Intensity Objects (%),[1],0.86% and 0%
same,Population Membrane Permeable-Phenotype (%),[1],0.97% and 3.63%
same,Population Mitochondria Different-Phenotype (%),[1],0% and 3.23%
same,Population Mitotic Cells (%),[1],48.98% and 55.17%
same,Population Normal (%),[1],99.14% and 100%
same,Population Pyknosed Nuclei (%),[1],7.12% and 8.15%
same,Population Tubulin-Different-Phenotype (%),[1],0.58% and 2.82%
same,Total Cell Count,[1],694 and 356
same,Population Apoptotic (%),[2],44.44% and 38.46%
same,Population Fragmented Nuclei (%),[2],64.07% and 81%
same,Population Healthy Nuclei (%),[2],21.59% and 11.58%
same,Population Membrane Permeable-Phenotype (%),[2],0.82% and 0%
same,Population Mitochondria Different-Phenotype (%),[2],0% and 1.41%
same,Population Mitotic Cells (%),[2],55.56% and 61.54%
same,Population Normal (%),[2],52.03% and 84.32%
same,Population Pyknosed Nuclei (%),[2],14.34% and 7.42%
same,Population Tubulin-Different-Phenotype (%),[2],0% and 1.41%
same,Total Cell Count,[2],1086 and 1454
same,Population Apoptotic (%),[3],50% and 44.68%
same,Population Fragmented Nuclei (%),[3],19.28% and 20.63%
same,Population Healthy Nuclei (%),[3],75.17% and 67.96%
same,Population Hoechst High Intensity Objects (%),[3],0.69% and 0%
same,Population Membrane Permeable-Phenotype (%),[3],1.48% and 2.86%
same,Population Mitochondria Different-Phenotype (%),[3],0.37% and 5.71%
same,Population Mitotic Cells (%),[3],50% and 55.32%
same,Population Normal (%),[3],99.31% and 100%
same,Population Pyknosed Nuclei (%),[3],5.55% and 11.41%
same,Population Tubulin-Different-Phenotype (%),[3],2.03% and 2.86%
same,Total Cell Count,[3],726 and 412
same,Population Apoptotic (%),[4],45.1% and 35.71%
same,Population Fragmented Nuclei (%),[4],58.49% and 84.85%
same,Population Healthy Nuclei (%),[4],17.9% and 8.37%
same,Population Membrane Permeable-Phenotype (%),[4],0%
same,Population Mitochondria Different-Phenotype (%),[4],0%
same,Population Mitotic Cells (%),[4],54.9% and 64.29%
same,Population Normal (%),[4],60.11% and 86.9%
same,Population Tubulin-Different-Phenotype (%),[4],0%
same,Total Cell Count,[4],1078 and 1664
same,Population Apoptotic (%),[5],50% and 51.75%
same,Population Fragmented Nuclei (%),[5],22.08% and 20.53%
same,Population Healthy Nuclei (%),[5],72.6% and 58%
same,Population Hoechst High Intensity Objects (%),[5],3.35% and 1.12%
same,Population Membrane Permeable-Phenotype (%),[5],1.27% and 2.27%
same,Population Mitochondria Different-Phenotype (%),[5],0.32% and 9.42%
same,Population Mitotic Cells (%),[5],50% and 48.25%
same,Population Normal (%),[5],96.65% and 98.88%
same,Population Tubulin-Different-Phenotype (%),[5],2.23% and 2.6%
same,Total Cell Count,[5],895 and 537
same,Population Apoptotic (%),[6],51.13% and 47.24%
same,Population Fragmented Nuclei (%),[6],58.82% and 85.02%
same,Population Healthy Nuclei (%),[6],12.73% and 6.82%
same,Population Hoechst High Intensity Objects (%),[6],31% and 15.76%
same,Population Membrane Permeable-Phenotype (%),[6],0% and 1.89%
same,Population Mitochondria Different-Phenotype (%),[6],0% and 0.94%
same,Population Mitotic Cells (%),[6],48.87% and 52.76%
same,Population Normal (%),[6],69% and 84.24%
same,Population Tubulin-Different-Phenotype (%),[6],0%
same,Total Cell Count,[6],1355 and 1846
